PubChem BioAssay
Activity calls are given as the source filed them.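 How the source made its calls, unless noted: active means fluorescence slope higher than the sample average by over 3 SD (cut at about -0.22 in these data, passing the limit was not always enough); inactive means the rest.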

Experiments:
[1] = inhibitors of TNFa-induced NFkB p65 translocation, primary screen, imaging, HUVEC, MLSMR starter and 10KST1 sets (AID 438;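 active means inhibition above 20% together with a positive visual image hit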;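 further: compound added about 3h40 before a 20 min TNFalpha stimulation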;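 on inhibition: signal is the nuclear over cytoplasmic p65 intensity ratio per well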); details: HUVEC TNFa-induced p65 nuclear translocation; cell count: measured here: nuclei count (cytotoxicity indicator), at 2.08 µM; inhibition: at 2 µM, stronger effect = higher value, 0% TNFa-plus-vehicle, 100% no-TNFa wells
[2] = inhibitors of mutant huntingtin aggregation, primary screen, imaging, exon1htt(103Q)mCFP cells, high-content imaging (AID 483;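 active means visual image review flags a hit and inhibition of aggregation exceeds 20%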;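 further: compound exposure lasted 3 days before fixation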;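 on nuclei count: percent of the per-plate median nuclei count of sample wells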); details: exon1htt(103Q)mCFP cell line, aggregate imaging, at 2 µM; inhibition of aggregation: stronger effect = higher value; nuclei count: measured here: cell count, toxicity
[3] = inhibitors of E-selectin induction by TNFa, primary screen, imaging, HUVEC, immunofluorescence, MLSMR starter and 10KST1 sets (AID 487;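 active means visually confirmed hit in the image check and inhibition above 20%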;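 on inhibition: signal is fraction of cell area covered by stained E-selectin grains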;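 on nuclei count: 100% = median nuclei count of all wells on the same plate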); details: HUVEC TNFalpha-induced E-selectin immunofluorescence imaging, at 2 µM; inhibition: stronger effect = higher value; nuclei count: measured here: cell number, toxicity
[4] = biological target: Voltage-gated potassium channel subunit beta-2 (Rattus norvegicus) (UniProt P62483); assay: KvBeta enzyme negative modulators, primary screen, biochemical, NADPH fluorescence (AID 622); details: recombinant KvBeta, 4-cyanobenzaldehyde reduction, at 10 µM, stronger effect = higher value;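 further: slope of raw intensity against log time taken from 70 to 1610 s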
[5] = biological target: Voltage-gated potassium channel subunit beta-2 (Rattus norvegicus) (UniProt P62483); assay: KvBeta positive modulators, primary screen, biochemical, NADPH fluorescence (AID 623;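 active means NADPH fluorescence slope more negative than the mean of all samples by about 3 SD, 99.7% confidence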;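 further: fluorescence intensity change per second fitted from 20 to 320 s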); details: Recombinant KvBeta, NADPH fluorescence decrease slope, 10 min; at 10 µM; stronger effect = lower value
[6] = biological target: Muscarinic acetylcholine receptor M4 (Homo sapiens) (UniProt P08173); assay: compounds altering M4/GIRK thallium flux, either direction, primary screen, M4 allosteric agonist project, cell-based, HEK293 M4/GIRK, BTC-AM (AID 625;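 active means fluorescence slope after compound addition differing from the mean of all tested samples at 99.7% confidence, mostly higher but some lower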;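 further: thallium influx through GIRK channels coupled to M4 in HEK293 cells with BTC-AM dye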); details: at 10 µM, actives lie on both sides
In short: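 assay system = HEK293 cells with M4 receptor and GIRK channels | medium = pH 7.3 thallium assay buffer | doses = 10 µM final, single point | timing = cells overnight at 37 °C, BTC-AM loading 1 h, reads 2 min total | signal = BTC-AM fluorescence, 1 Hz kinetic reads | read-out = post-addition slope, 15–24 s, of baseline-normalized fluorescence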

[7] = inhibitors of Sendai virus-induced IRF3 signaling, primary screen, TLR/RLR signaling modifier project, cell-based, Sendai virus stimulus, luciferase, 10K MLSCN set (AID 602276;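 active means inhibition at or above 50% at 10 µM; inactive means inhibition below 50%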;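 further: firefly luciferase from ISG56 promoter only with Renilla not read in this screen; 0% = Sendai virus plus DMSO and 100% = medium plus DMSO without virus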); details: HEK293 RL24 IRF3 luciferase reporter, at 10 µM, stronger effect = higher value
[8] = inhibitors of poly I:C-induced TLR3 signaling, primary screen, cell-based, poly I:C stimulus, luciferase, 10K MLSCN set (AID 602277;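 active means inhibition of the reporter signal at or above 50%; inactive means inhibition below 50%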); details: HEK293-TLR3 RL24 IRF3 luciferase reporter, at 10 µM, stronger effect = higher value

Sequence of Muscarinic acetylcholine receptor M4 (Homo sapiens) (P08173 whole entry, looked up): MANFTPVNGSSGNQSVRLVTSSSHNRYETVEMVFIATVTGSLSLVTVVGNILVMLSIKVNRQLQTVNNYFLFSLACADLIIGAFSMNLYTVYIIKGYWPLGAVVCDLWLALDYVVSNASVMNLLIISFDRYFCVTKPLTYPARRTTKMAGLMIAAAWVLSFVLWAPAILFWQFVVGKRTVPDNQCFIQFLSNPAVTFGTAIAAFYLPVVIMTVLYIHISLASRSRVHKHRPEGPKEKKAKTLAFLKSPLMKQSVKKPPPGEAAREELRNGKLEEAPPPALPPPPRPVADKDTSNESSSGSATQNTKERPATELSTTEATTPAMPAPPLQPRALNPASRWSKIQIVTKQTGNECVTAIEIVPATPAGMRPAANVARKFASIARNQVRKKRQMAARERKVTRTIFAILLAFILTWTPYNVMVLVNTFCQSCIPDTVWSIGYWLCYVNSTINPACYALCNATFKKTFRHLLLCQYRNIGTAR
Sequence of Voltage-gated potassium channel subunit beta-2 (Rattus norvegicus) (P62483 whole entry, looked up): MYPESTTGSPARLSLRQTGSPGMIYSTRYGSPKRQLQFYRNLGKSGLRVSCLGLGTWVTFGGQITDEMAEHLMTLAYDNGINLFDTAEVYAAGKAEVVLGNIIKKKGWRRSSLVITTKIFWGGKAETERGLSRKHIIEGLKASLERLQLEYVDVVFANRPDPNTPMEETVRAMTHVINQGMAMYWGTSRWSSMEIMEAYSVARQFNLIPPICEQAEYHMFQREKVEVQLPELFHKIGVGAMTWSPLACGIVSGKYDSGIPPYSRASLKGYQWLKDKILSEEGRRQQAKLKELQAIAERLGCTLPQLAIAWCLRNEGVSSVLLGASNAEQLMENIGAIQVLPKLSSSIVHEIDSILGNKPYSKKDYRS

| SMILES | cell count [1] | inhibition [1] | inhibition of aggregation [2] | nuclei count [2] | inhibition [3] | nuclei count [3] | fluorescence slope [4] | NADPH fluorescence slope [5] | fluorescence slope [6] | inhibition [7] | inhibition [8] |
| --- | --- | --- | --- | --- | --- | --- | --- | --- | --- | --- | --- |
| C/C(NC1CCCC1)=C(/C#N)C(N)=O | 396 | -23.5% (inactive) | -0.6% (inactive) | 108% | -38.9% (inactive) | 144% | -0.583 (inactive) | -2.4e-05 (inactive) | 0.00436 (inactive) | 16.9% (inactive) | 22.8% (inactive) |
| CC(=O)c1cccc(NC(=O)N2C3CCC2CC(O)(c2cccnc2)C3)c1 (stereo not drawn) | 602 | 9.7% (inactive) | -21.4% (inactive) | 104% | -27.6% (inactive) | 106% | -0.259 (inactive) | 3.9e-06 (inactive) | 0.0059 (inactive) | -7.02% (inactive) | 16.5% (inactive) |
| COc1ccc(OC)c(S(=O)(=O)NCCO)c1 | 217 | -7.9% (inactive) | 11% (inactive) | 112% | 33.4% (inactive) | 102% | -0.567 (inactive) | -2.1e-05 (inactive) | 0.00652 (inactive) | 16% (inactive) | 24.6% (inactive) |
| CCN(c1cccc(C)c1)S(=O)(=O)c1ccc2[nH]c(=O)c(=O)[nH]c2c1 | 415 | 6.2% (inactive) | 7.1% (inactive) | 93.5% | -8.3% (inactive) | 98% | -0.514 (inactive) | -0.000128 (inactive) | 0.00491 (inactive) | 12.5% (inactive) | 21.6% (inactive) |
| O=C(NCCCN1CCN(CCCNC(=O)c2ccc(F)cc2)CC1)c1ccc(F)cc1 | 364 | -1.1% (inactive) | -1.8% (inactive) | 109% | 4.2% (inactive) | 102% | -0.528 (inactive) | 1.1e-05 (inactive) | 0.00616 (inactive) | 14.8% (inactive) | 23.9% (inactive) |
| CCOC(=O)Nc1ccc(OC)cc1S(=O)(=O)N1CCCCC1 | 714 | 3.3% (inactive) | -24% (inactive) | 87.3% | -14.6% (inactive) | 111% | -0.586 (inactive) | 2.6e-05 (inactive) | 0.00355 (inactive) | 11.7% (inactive) | 17% (inactive) |
| COc1ccc(C2CC(c3ccc(Cl)cc3)Nc3nc(NC(=O)c4ccco4)nn32)cc1 (stereo not drawn) | 574 | -11.9% (inactive) | -6.2% (inactive) | 98.1% | 27.9% (inactive) | 91.8% | -0.427 (inactive) | -6.7e-05 (inactive) | 0.00611 (inactive) | 14.1% (inactive) | 24.6% (inactive) |
| CCN(CC)C(=O)c1sc(NC(=O)c2ccco2)c(C#N)c1C | 752 | -1.3% (inactive) | -26% (inactive) | 118% | 1.3% (inactive) | 117% | -0.586 (inactive) | 1.3e-05 (inactive) | 0.00573 (inactive) | 11.4% (inactive) | 13.3% (inactive) |
| Cc1ccc(-n2nc(C(=O)N3CCN(C)CC3)c3c4ccccc4n(C)c3c2=O)cc1 | 264 | 5.9% (inactive) | -10.3% (inactive) | 90.9% | -38.3% (inactive) | 119% | -0.523 (inactive) | -2e-05 (inactive) | 0.00583 (inactive) | 19.7% (inactive) | 35.7% (inactive) |
| Cc1n[nH]c(C)c1S(=O)(=O)N1CCCCCC1 | 355 | 1.8% (inactive) | -0.3% (inactive) | 99.2% | -12.3% (inactive) | 110% | -0.488 (inactive) | 1.3e-05 (inactive) | 0.00614 (inactive) | 1.38% (inactive) | 25% (inactive) |
| COc1cc(OC)cc(C(=O)NCc2n[nH]c(=S)n2-c2ccccc2OC)c1 | 385 | 0% (inactive) | -6.2% (inactive) | 112% | -29.2% (inactive) | 83% | -0.329 (inactive) | -6.5e-05 (inactive) | 0.00633 (inactive) | 7.57% (inactive) | 6.78% (inactive) |
| CCOC(=O)c1cc(C)n(CCCN2CCOCC2)c1C | 678 | 2.6% (inactive) | -5.8% (inactive) | 114% | -162% (inactive) | 109% | -0.473 (inactive) | 1.5e-05 (inactive) | 0.00505 (inactive) | 0.506% (inactive) | 19.3% (inactive) |
| CCOC(=O)N1CCN(S(=O)(=O)c2cc(C)c(C)cc2C)CC1 | 373 | 2.8% (inactive) | -7.2% (inactive) | 99.3% | -69.5% (inactive) | 137% | -0.459 (inactive) | -1.8e-05 (inactive) | 0.00447 (inactive) | 13.4% (inactive) | 20.2% (inactive) |
| CCOC(=O)C1CCCN(C(=O)c2ccc3c(=O)n(CCOC)c(=S)[nH]c3c2)C1 (stereo not drawn) | 417 | 3.9% (inactive) | -2.5% (inactive) | 81.3% | 20.2% (inactive) | 91.8% | -0.386 (inactive) | -6.4e-05 (inactive) | 0.00594 (inactive) | 6.16% (inactive) | -7.26% (inactive) |
| Cc1cc(NC(=O)C23CCC(C)(c4nc5cc(Cl)c(Cl)cc5nc42)C3(C)C)no1 (stereo not drawn) | 409 | 4.3% (inactive) | 7.4% (inactive) | 104% | -116% (inactive) | 92.1% | -0.577 (inactive) | -4.4e-05 (inactive) | 0.00686 (inactive) | 12.2% (inactive) | 15.9% (inactive) |
| C=CCn1c(SCc2cc(=O)n3ccsc3n2)nnc1C1CCCCC1 | 439 | 3.8% (inactive) | -27.5% (inactive) | 104% | 3.6% (inactive) | 116% | -0.561 (inactive) | -1.8e-05 (inactive) | 0.00775 (inactive) | 9.44% (inactive) | 21.1% (inactive) |
| CSc1ccccc1NC(=O)c1noc2c1CCC2 | 416 | 2.6% (inactive) | -0.9% (inactive) | 109% | -55.8% (inactive) | 120% | -0.593 (inactive) | -8e-06 (inactive) | 0.00589 (inactive) | -12.4% (inactive) | -50.3% (inactive) |
| O=C(NCCc1ccccc1)c1cc(-c2ccco2)on1 | 384 | -8.7% (inactive) | 7.8% (inactive) | 102% | -29.5% (inactive) | 96.5% | -0.473 (inactive) | -5.1e-05 (inactive) | 0.00445 (inactive) | -44.9% (inactive) | -169% (inactive) |
| COc1ccc(N2CCN(C(=O)CSc3ncnc4c3cnn4-c3ccccc3C)CC2)cc1 | 543 | 2.1% (inactive) | -6.1% (inactive) | 120% | -60.3% (inactive) | 159% | -0.506 (inactive) | -3.3e-06 (inactive) | 0.0046 (inactive) | 10.5% (inactive) | 15.1% (inactive) |
| Cc1cc(NC(=O)CCC(=O)N(CC2CCCO2)C(C(=O)NC2CCCC2)c2ccccc2C)no1 (stereo not drawn) | 341 | 0% (inactive) | 26.9% (inactive) | 63.6% | -106% (inactive) | 117% | -0.453 (inactive) | -5.7e-05 (inactive) | 0.00469 (inactive) | 20.9% (inactive) | 21.7% (inactive) |
| CC1=C(C(=O)OCCOC(C)C)C(c2cc3c(cc2Br)OCO3)C2=C(CCCC2=O)N1 (stereo not drawn) | 446 | 0.2% (inactive) | 8.5% (inactive) | 41.8% | -37.4% (inactive) | 105% | -0.485 (inactive) | 6.8e-05 (inactive) | 0.00686 (inactive) | 20.8% (inactive) | 26.6% (inactive) |
| Cc1cc(C)nc(N2CCCC(C(=O)Nc3nc4ccc(S(C)(=O)=O)cc4s3)C2)n1 (stereo not drawn) | 599 | 1.8% (inactive) | 2.6% (inactive) | 117% | 6.8% (inactive) | 107% | -0.459 (inactive) | 9.7e-05 (inactive) | 0.00564 (inactive) | 12% (inactive) | 11.5% (inactive) |
| COCCCNS(=O)(=O)c1ccc2c(c1)CCN2C(C)=O | 416 | 0.3% (inactive) | -9.3% (inactive) | 125% | -31.6% (inactive) | 139% | -0.578 (inactive) | 1.1e-05 (inactive) | 0.00611 (inactive) | 15.1% (inactive) | 15% (inactive) |
| S=c1[nH]c2ccc(Cl)cc2[nH]1 | 457 | -3.8% (inactive) | -4% (inactive) | 91.1% | -78.7% (inactive) | 110% | -0.449 (inactive) | -3.7e-05 (inactive) | 0.00564 (inactive) | 21.3% (inactive) | 33.3% (inactive) |
| COc1ccccc1Nc1nc(N)nc(CSc2nccc(C)n2)n1 | 701 | -8.6% (inactive) | -9.5% (inactive) | 99.9% | 28.3% (inactive) | 112% | -0.546 (inactive) | 4.7e-05 (inactive) | 0.00561 (inactive) | 11.6% (inactive) | 5.69% (inactive) |
| CCCCN(CCCC)CCCNC(=O)CC1Oc2ccc(C)cc2NC1=O (stereo not drawn) | 618 | -18.4% (inactive) | 4.4% (inactive) | 110% | -6.4% (inactive) | 92.1% | -0.242 (inactive) | -7e-06 (inactive) | 0.00528 (inactive) | 17.2% (inactive) | 23.7% (inactive) |
| COc1ccc(-n2nnnc2-c2cccc(OC)c2)cc1 | 573 | -45.9% (inactive) | -61.4% (inactive) | 2.6% | -101% (inactive) | 105% | -0.252 (inactive) | -3.1e-05 (inactive) | 0.00701 (inactive) | 34.8% (inactive) | 47.8% (inactive) |
| CC(OC(=O)c1cccc(NS(C)(=O)=O)c1)C(=O)Nc1ccc(N2CCOCC2)cc1 (stereo not drawn) | 415 | -11.6% (inactive) | -32.5% (inactive) | 101% | -52.8% (inactive) | 148% | -0.559 (inactive) | -3.1e-05 (inactive) | 0.0061 (inactive) | 16.6% (inactive) | -7.05% (inactive) |
